Where “and” joins values, the source holds several entries; their conditions need not be identical. Equal entries are not always repeated. Where two headings read alike, the source gives them in different places. Marks after values point to notes of the source that are not given here. One block for each compound: values may come before it.
Assays:
[1] = ARIADME phase I pharmacokinetics/bioavailability study; assay type: in vivo, human; settings: for Cmax: healthy male subjects; for CL renal: plasma and urine, CLR; for half-life: t½; for AUC(0-inf): AUC0–inf; for AUC(0-t): AUC0–tlast; for tmax: median (range)
Outline: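 Six healthy fasted men took one oral 300 mg tablet, then a 100 µg IV 14C-microtracer as a 15-min infusion ending 3 h post-dose. Six others took an oral 14C-dose of 300 mg in aqueous propylene glycol solution (≤ 6.3 MBq). Oral plasma levels were measured by validated HPLC-MS, and IV levels by LC fractionation with accelerator MS. Values are geometric mean (CV%).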

[2] = assay type: in vivo, human; settings: for RLIN, linearity factor (ratio of multiple-dose AUC0–12 to single-dose AUC): 600 mg BID with food; for trough concentrations reached steady-state levels after: BID treatment 600 mg; for RAAUC, accumulation ratio based on AUC0–12 / RACmax, accumulation ratio based on Cmax: multiple (day 7) vs single (day 1) dosing, 600 mg BID
Outline: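 Fifteen healthy men took 600 mg (two 300 mg tablets) 30 min after starting a standardized meal on day 1, then twice daily on days 4–7. Plasma was sampled to 72 h after the single dose, at trough on days 4–6, and to 12 h on day 7. Samples underwent solid-phase extraction and LC-MS/MS. Accumulation ratios compared multiple- with single-dose AUC0–12 and Cmax. RLIN was multiple-dose AUC0–12 over single-dose AUC0–inf.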

[3] = assay type: in vivo, human; settings: for Cmax increase vs healthy subjects / exposure (AUC0–48) increase vs healthy subjects: single 600 mg with food
Outline: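 Open-label, parallel-group, multicenter trial in men aged 45–79. Groups were Child–Pugh B cirrhosis, severe renal impairment (eGFR 15–29 mL/min/1.73 m2, MDRD equation), and age- and weight-matched healthy controls. Each took two 300 mg tablets 30 min after starting a standardized breakfast. Plasma was sampled pre-dose to 48 h and assayed by validated LC-MS/MS. Parameters used total and unbound concentrations.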

plasma proteins [4] = experiment: In vitro plasma protein binding; assay type: in vitro ADME; settings: human plasma (data on file)
plasma proteins [5] = assay type: in vitro ADME, human; settings: ex vivo samples after single oral administration of darolutamide 600 mg
Outline: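 Unbound fractions of the parent, both diastereomers and keto metabolite were measured by equilibrium dialysis. Plasma came from healthy male subjects and from non-cancer patients with moderate hepatic or severe renal impairment, after a single oral 600 mg dose taken with food.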

[6] = Solubility in fed vs fasted state simulated intestinal fluid; assay type: physicochemical; settings: in vitro data (data on file)
[7] = tested on: patients with nonmetastatic castration-resistant prostate cancer (CRPC); settings: 600 mg BID, cited from earlier work
[8] = cited from earlier work
[9] = nonmetastatic CRPC, cited from earlier work
[10] = Day 1 (single dose) 600 mg oral with food, median (range)
[11] = Day 7 (multiple doses) 600 mg BID oral with food, median (range)
[12] = 100 µg IV 14C-microtracer, 15-min infusion, geometric mean (CV%)
[13] = male, human, plasma, iv, 100 µg
[14] = male, human, plasma, po, 300 mg, single 300 mg oral 14C-solution, fasted, geometric mean (CV%)
[15] = male, human, plasma, po, 300 mg, single 300 mg oral tablet, fasted, geometric mean (CV%)
[16] = male, human, plasma, po, 600 mg
[17] = moderate hepatic impairment (Child–Pugh class B)

metabolite:parent total concentration ratio based on AUC0–inf ([1]; IV microtracer dose): 1.50 | metabolite:parent total concentration ratio based on AUC0–inf ([1]; oral solution dose): 2.06 | metabolite:parent total concentration ratio based on AUC0–inf ([1]; oral tablet dose): 1.67 and 1.7 | RLIN, linearity factor (ratio of multiple-dose AUC0–12 to single-dose AUC) [2]: 1.2 | trough concentrations reached steady-state levels after [2]: 1 days | tmax [2, 10]: 4.00 (2.50–6.02) h | tmax [2, 11]: 3.00 (1.48–5.97) h | plasma exposure of keto-darolutamide vs darolutamide ([2]; after single and multiple dosing of darolutamide): approximately twofold higher | RAAUC, accumulation ratio based on AUC0–12 [2]: 2.2 | RACmax, accumulation ratio based on Cmax [2]: 2.0 | plasma exposure (AUC0–48) vs healthy subjects ([3]; patients with renal or hepatic impairment, increase less pronounced than for darolutamide): increased | mean free (unbound) fraction (plasma proteins [4]): 0.2% and < 1% | mean free (unbound) fraction in plasma (plasma proteins [5]): 0.12%
SMILES: CC(=O)c1cc(C(=O)N[C@@H](C)Cn2ccc(-c3ccc(C#N)c(Cl)c3)n2)[nH]n1 [Keto-darolutamide, keto-darolutamide]

RLIN, linearity factor (ratio of multiple-dose AUC0–12 to single-dose AUC) [2]: 1.1 | tmax [2, 10]: 5.98 (2.50–8.00) h | tmax [2, 11]: 3.98 (0.00–6.02) h | RAAUC, accumulation ratio based on AUC0–12 [2]: 2.3 | RACmax, accumulation ratio based on Cmax [2]: 2.0
SMILES: C[C@H](O)c1cc(C(=O)N[C@@H](C)Cn2ccc(-c3ccc(C#N)c(Cl)c3)n2)n[nH]1 [(S,S)-darolutamide]

SMILES: CC(O)c1cc(C(=O)N[C@@H](C)Cn2ccc(-c3ccc(C#N)c(Cl)c3)n2)[nH]n1 (stereo partly shown) [Darolutamide]
AUC0–inf [1, 12]: 13,645 (39.5)^a h⋅pg eq/mL | fraction absorbed based on amount of total 14C-radioactivity excreted in urine ([1]; 300 mg oral solution): 127% | fraction absorbed based on plasma AUC of total 14C-radioactivity ([1]; 300 mg oral solution): 109% | Cmax [1, 12]: 4127 (27.4)^a pg eq/mL | CL renal ([1]; male, human, po, 300 mg, single 300 mg oral 14C-solution, fasted, geometric mean (CV%)): 7.73 mL/min | CL renal ([1]; male, human, po, 300 mg, single 300 mg oral tablet, fasted, geometric mean (CV%)): 6.52 mL/min | Vd [1, 13]: 119 L | clearance [1, 13]: 116 mL/min | half-life ([1]; male, human, plasma, iv, 100 µg, 100 µg IV 14C-microtracer, 15-min infusion, geometric mean (CV%)): 11.8 h | AUC(0-inf) [1, 14]: 45600 ng·h/mL | AUC(0-inf) [1, 15]: 12900 ng·h/mL | AUC(0-t) [1, 14]: 45300 ng·h/mL | AUC(0-t) [1, 15]: 12400 ng·h/mL | Cmax ([1]; male, human, plasma, po, 300 mg, Cmax, single 300 mg oral 14C-solution, fasted, geometric mean (CV%)): 3820 ng/mL | Cmax ([1]; male, human, plasma, po, 300 mg, Cmax, single 300 mg oral tablet, fasted, geometric mean (CV%)): 800 ng/mL | bioavailability ([1]; male, human, plasma, po, 300 mg, F (absolute oral bioavailability), single 300 mg oral 14C-solution, fasted, geometric mean (CV%)): 98.9% | bioavailability ([1]; male, human, plasma, po, 300 mg, F (absolute oral bioavailability), single 300 mg oral tablet, fasted, geometric mean (CV%)): 29.9% | Vd/F [1, 14]: 101 L | Vd/F [1, 15]: 514 L | bioavailability ([1]; male, human, plasma, po, 300 mg, absolute bioavailability, single 300 mg oral solution, fasted): 98.9% | tmax ([1]; male, human, plasma, po, 300 mg, single 300 mg oral 14C-solution, fasted): 1.58 h | tmax ([1]; male, human, plasma, po, 300 mg, single 300 mg oral tablet, fasted): 3.5 h | half-life [1, 14]: 10.6 h | half-life [1, 15]: 15.3 h | CL/F ([1]; single 300 mg oral 14C-solution, fasted, geometric mean (CV%)): 110 (21.3) mL/min | absolute bioavailability ([1]; single 300 mg oral solution, fasted): ~ 100% | CL/F ([1]; single 300 mg oral tablet, fasted, geometric mean (CV%)): 388 (36.2) mL/min | mean AUC0–inf, oral solution higher than tablet formulation ([1]; single 300 mg, fasted): 3.5 fold | mean Cmax, oral solution higher than tablet formulation ([1]; single 300 mg, fasted): 4.8 fold | absolute bioavailability based on AUC0–inf ([1]; single 300-mg oral tablet, fasted state, IV microtracer as reference): ~ 30% | mean whole blood:plasma ratio of total 14C-radioactivity ([1]; single oral solution dose): 0.7 | RLIN, linearity factor (ratio of multiple-dose AUC0–12 to single-dose AUC) [2]: 1.1 | trough concentrations reached steady-state levels after [2]: 1 days | tmax [2, 10]: 5.97 (2.50–7.95) h | tmax [2, 11]: 3.98 (2.00–5.98) h | half-life ([2]; male, human, plasma, oral, 600 mg): 13 h | AUC(0-inf) [2, 16]: 26200 ng·h/mL | half-life [2, 16]: 11.6 h | tmax ([2]; male, human, plasma, po, 600 mg, median time to peak concentration, oral tablet, single dosing of 600 mg): 4 to 6 h | RAAUC, accumulation ratio based on AUC0–12 [2]: 2.1 | RACmax, accumulation ratio based on Cmax [2]: 1.9 | mean peak plasma concentration ([2]; single oral dose 600 mg with food, healthy male subjects): 1.77 µg/mL | time to steady state ([2]; twice-daily dosing): approximately 2 days | tmax ([3]; Moderate hepatic impairment, single oral 600 mg with food, median (range)): 4.00 (4.00–8.00) h | tmax ([3]; Severe renal impairment, single oral 600 mg with food, median (range)): 4.00 (3.00–12.0) h | tmax [3, 16]: 4 h | terminal t½ compared with healthy subjects ([3]; moderate hepatic impairment): did not change | Cmax increase vs healthy subjects [3, 17]: 1.5 fold | exposure (AUC0–48) increase vs healthy subjects [3, 17]: 1.9 fold | terminal t½ vs healthy subjects ([3]; severe renal impairment): prolonged | Cmax increase vs healthy subjects ([3]; severe renal impairment): 1.6 fold | exposure (AUC0–48) increase vs healthy subjects ([3]; severe renal impairment): 2.5 fold | mean free (unbound) fraction (plasma proteins [4]): ~ 8% and 8% | mean free (unbound) fraction in plasma (plasma proteins [5]): 7.8% | solubility in fed vs fasted state simulated intestinal fluid [6]: improved solubility | overall survival hazard ratio vs placebo ([7]; 95% confidence interval 0.53–0.88, p = 0.003): 0.69 | metastasis-free survival ([7]; p < 0.001 vs placebo): 40.4 months | absolute bioavailability of tablet given with food [8]: 60–75% | exposure vs patients with normal organ function ([9]; patients with mild hepatic impairment): not higher | exposure vs patients with normal organ function ([9]; patients with mild or moderate renal impairment): at most only slightly higher

clearance, (S,R)-darolutamide higher vs (S,S)-darolutamide ([1]; after the IV dose): 2.9 fold | RLIN, linearity factor (ratio of multiple-dose AUC0–12 to single-dose AUC) [2]: 0.9 | Terminal t½ ([2]; Day 1 (single dose) 600 mg oral with food, geometric mean/geometric CV% (range)): 14.5 h | tmax [2, 10]: 3.97 (1.02–6.02) h | tmax [2, 11]: 3.00 (0.967–4.00) h | RAAUC, accumulation ratio based on AUC0–12 [2]: 1.2 | RACmax, accumulation ratio based on Cmax [2]: 1.2
SMILES: C[C@@H](Cn1ccc(-c2ccc(C#N)c(Cl)c2)n1)NC(=O)c1cc([C@@H](C)O)[nH]n1 [(S,R)-darolutamide]
